Numbered stars: 1 amine (or outer) side, 2 acyl side, 3 side chain; on linkers, the order of the positions; unused ones are H or OH. Square brackets hold non-standard residues; d marks the D form. Peptide text beside a SMILES is read from it. * marks the point of attachment. X1 = CCN1C(=CC=CC=CC2=[N+](CCCCCC(=O)NCCN3C(=O)CC(*)C3=O)c3ccc(S(=O)(=O)[O-])cc3C2(C)C)C(C)(C)c2cc(S(=O)(=O)O)ccc21; Suc = O=C(CCC(=O)[*:2])[*:1]; Ahx = NCCCCCC(=O)O
Tests used:
[1] = Biodistribution; type: in vivo, mice; conditions: for Time for blood Cy5 fluorescence to decline to the same level: 10 nmol IV, blood from tail artery, average of three mice (Fig. 3B)
In short: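 Athymic nude mice carried HT1080 xenografts from 2 million cells injected into the mammary fat pad 5–7 days earlier. Each received 10 nmol Cy5-labelled peptide into the tail vein. Tail-artery blood in capillaries was imaged for Cy5 (640 nm excitation, 700 nm emission). At 30 min and 6 h, organ pieces were homogenised in 10 mM Tris pH 7.6 with 1% SDS, boiled, centrifuged and imaged frozen. Concentration came from tissue-specific spiked standard curves. SUV = (moles/g tissue)/(moles injected/body weight).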

[2] = tested on: HT1080 xenografted mice; assay: Confocal imaging of live mouse tissues after IV injection; type: in vivo; conditions: for Nuclear uptake in live tumor and tissues: 10 nmol IV, confocal stacks of live tissue, 30 minutes and 6 hours
In short: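 Xenografted HT1080 nude mice got 10 nmol Cy5-labelled peptide IV. Five minutes before sacrifice at 30 min or 6 h, they received IV Hoechst 33342 (250 µg) and rhodamine dextran (800 µg) to mark nuclei and blood pool. Organs were held on ice in HBSS and imaged unfixed by confocal microscopy within 30 min, as 3D stacks 5–60 µm deep. Excitation was 630, 405 and 535 nm.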

[3] = tested on: naïve athymic nude mice; assay: Acute toxicity of unlabeled peptides after IV injection; type: in vivo; conditions: 5 µmol/kg IV, isoflurane anesthesia, unlabeled peptide
[4] = 10 nmol injection, assuming 20–25g mouse
[5] = athymic nude, mouse, kidney, iv, 10 nmol
[6] = athymic nude, mouse, liver, iv, 10 nmol
[7] = athymic nude, mouse, tumor, iv, 10 nmol

Q: Which “Time for blood Cy5 fluorescence to decline to the same level” value [1] does the source give for `CCN1C(=CC=CC=CC2=[N+](CCCCCC(=O)NCCN3C(=O)CC(SC[C@@H](NC(=O)[C@@H](CCCNC(=N)N)NC(=O)[C@@H](CCCNC(=N)N)NC(=O)[C@@H](CCCNC(=N)N)NC(=O)[C@@H](CCCNC(=N)N)NC(=O)[C@@H](CCCNC(=N)N)NC(=O)[C@@H](CCCNC(=N)N)NC(=O)[C@@H](CCCNC(=N)N)NC(=O)[C@@H](CCCNC(=N)N)NC(=O)[C@@H](CCCNC(=N)N)NC(=O)CNC(=O)[C@H](C)NC(=O)[C@H](CC(C)C)NC(=O)CNC(=O)[C@H](CC(C)C)NC(=O)[C@@H]4CCCN4C(=O)CCCCCNC(=O)[C@@H](CCC(=O)O)NC(=O)[C@@H](CCC(=O)O)NC(=O)[C@@H](CCC(=O)O)NC(=O)[C@@H](CCC(=O)O)NC(=O)[C@@H](CCC(=O)O)NC(=O)[C@@H](CCC(=O)O)NC(=O)[C@@H](CCC(=O)O)NC(=O)[C@@H](CCC(=O)O)NC(=O)CCC(=O)O)C(N)=O)C3=O)c3ccc(S(=O)(=O)[O-])cc3C2(C)C)C(C)(C)c2cc(S(=O)(=O)O)ccc21` (stereo partly drawn) [ACPP, succinyl-e8-(x)-PLGLAG-r9-c(Cy5)-NH2] (Suc-[dE][dE][dE][dE][dE][dE][dE][dE][Ahx]PLGLAG[dR][dR][dR][dR][dR][dR][dR][dR][dR][dC](X1)-NH2) here?
A: 30 min

Q: And the “Final peptide concentration in kidney based on SUV” value [1, 4]?
A: 8 to 17 µmol/kg

Q: And the “Tumor SUV compared with CPP” value ([1]; 30 minutes after 10 nmol IV, HT1080 tumor homogenate, n=4 ACPP, n=3 CPP)?
A: slightly but not significantly greater

Q: What about the “Tumor uptake (SUV) relative to muscle” value ([1]; 6 hours after 10 nmol IV, HT1080 tumor) of the same compound?
A: roughly 4 fold

Q: What about the tissue uptake dose at 0.5 h [1, 5] of the same compound?
A: 28 %ID

Q: And the tissue uptake dose at 6 h [1, 5]?
A: 48 %ID

Q: And the tissue uptake dose at 0.5 h [1, 6]?
A: 21 %ID

Q: And the tissue uptake dose at 6 h [1, 6]?
A: 33 %ID

Q: And the SUV at 6 h [1, 7]?
A: 174 SUV

Q: And the tissue uptake at 6 h [1, 7]?
A: 1.7 %ID/g

Q: What about the “Nuclear uptake in live tumor and tissues” value [2] of the same compound?
A: below the detection limit

Q: What about the “Nuclear uptake in live tissues at 10 times the usual dose” value ([2]; 100 nmol or 5 µmol/kg IV, one mouse) of the same compound?
A: no detectable nuclear uptake in any tissue

Q: And the “Tumor fluorescence signal (confocal) compared with CPP” value ([2]; HT1080 tumors, 30 minutes and 6 hours after 10 nmol IV (Fig. 5A, B))?
A: about four times higher

Q: What about the Acute effect [3] of the same compound?
A: no acute effect

Q: With `CCN1C(=CC=CC=CC2=[N+](CCCCCC(=O)NCCN3C(=O)CC(SC[C@@H](NC(=O)[C@@H](CCCNC(=N)N)NC(=O)[C@@H](CCCNC(=N)N)NC(=O)[C@@H](CCCNC(=N)N)NC(=O)[C@@H](CCCNC(=N)N)NC(=O)[C@@H](CCCNC(=N)N)NC(=O)[C@@H](CCCNC(=N)N)NC(=O)[C@@H](CCCNC(=N)N)NC(=O)[C@@H](CCCNC(=N)N)NC(=O)[C@H](N)CCCNC(=N)N)C(N)=O)C3=O)c3ccc(S(=O)(=O)[O-])cc3C2(C)C)C(C)(C)c2cc(S(=O)(=O)O)ccc21` (stereo partly drawn) [CPP, r9-c(Cy5)-NH2] as the compound, how does the “Time for blood Cy5 fluorescence to decline to the same level” value [1] read?
A: 3 min

Q: What about the “Final peptide concentration in liver based on SUV” value [1, 4] of the same compound?
A: 8 to 17 µmol/kg

Q: What about the tissue uptake dose at 0.5 h [1, 5] of the same compound?
A: 8 %ID

Q: What about the tissue uptake dose at 6 h [1, 5] of the same compound?
A: 9 %ID

Q: What about the tissue uptake dose at 0.5 h [1, 6] of the same compound?
A: 90 %ID

Q: And the tissue uptake dose at 6 h [1, 6]?
A: 84 %ID

Q: What about the “Nuclear uptake in live tumor and tissues” value [2] of the same compound?
A: below the detection limit

Reference: article PMC2796831 (Integrative biology : quantitative biosciences from nano to …, 2009)
